Each structure is given as a SMILES string.

As a reminder, the IC50 is the concentration at which inhibition is half-maximal.

For one series, the system named is Peritoneal macrophage. Put plainly: Inhibition of LPS-stimulated nitric oxide production in ddy mouse peritoneal macrophages measured after 20 hrs by Greiss method. The series is classed as functional.
Series [1] deals with RAW264.7. The experiment in a line: Inhibition of LPS/INF-gamma-stimulated nitric oxide production in mouse RAW264.7 cells by Greiss method. It counts as functional, cell-based. The essentials: (§1)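 RAW264.7 murine macrophages were co-stimulated with LPS (100 ng/mL) plus IFN-γ (0.33 ng/mL) in the presence of test compound. Nitrite released into the medium was quantified by the Griess method as a measure of NO. Cell viability was read in parallel with AlamarBlue reagent.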

Series [2] deals with RAW264.7. Put plainly: Inhibition of LPS-stimulated nitric oxide production in mouse RAW264.7 cells by Greiss method. It counts as functional, cell-based. Put shortly: (§2)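 This variant stimulated RAW264.7 murine macrophages with LPS alone, without IFN-γ, in the presence of test compound. Released nitrite was measured by the Griess method to quantify NO production. Cell viability was assessed with AlamarBlue reagent.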

A short description of series [3]: Cytotoxicity against LPS/INF-gamma-stimulated mouse RAW264.7 cells assessed as cell viability at 100 uM by alamar blue assay relative to control. The note with it: LPS/INF-gamma-stimulated RAW264.7 cells, read-out: Activity. The series is classed as toxicity. The essentials:
as §1
Background: Resazurin is reduced to fluorescent resorufin, in cell work by metabolically active cells.

The nature of series [4]: Cytotoxicity against LPS-stimulated mouse RAW264.7 cells assessed as cell viability at 100 uM by alamar blue assay relative to control. The series is classed as toxicity. The settings on record: LPS-stimulated RAW264.7 cells, read-out: Activity. Put shortly: as §2
Series [5] relates to RAW264.7. The experiment in a line: Inhibition of LPS/INF-gamma-stimulated nitric oxide production in mouse RAW264.7 cells measured after 16 hrs. It counts as functional, cell-based. The note with it: RAW264.7, 16 h. The essentials:
as §1

For `O=C1C[C@@H](c2ccc(O)cc2)Oc2cc(O)ccc21` [LIQUIRTIGENIN], the IC50 in the series on Peritoneal macrophage came out at 85 µM.

For `COc1ccc(-c2cc(=O)c3c(O)cc(O)cc3o2)cc1` [ACACETIN], the IC50 turned out to be 53.7 µM in the series on RAW264.7 [1] and 27.7 µM with RAW264.7 [2]. For the same molecule, the viability at 100 µM in series [3] worked out at 115%; in series [4], 99%. In the case of `COc1ccc(-c2cc(=O)c3c(O)cc(O)cc3o2)cc1O` [DIOSMETIN], the values for the IC50 in the series with RAW264.7 [1], with RAW264.7 [2] and in the series with Peritoneal macrophage were 32.2 µM, 16.7 µM and 8.9 µM, respectively.

`O=c1cc(-c2ccc(O)c(O)c2)oc2cc(O)cc(O)c12` [LUTEOLIN]: the IC50 in the series on Peritoneal macrophage came to 20 µM.

In turn, `O=C1C[C@@H](c2cc(O)c(O)c(O)c2)Oc2cc(O)ccc21` showed an IC50 in the series with RAW264.7 [5] above 100 µM. Turning to `COc1ccc(-c2cc(=O)c3c(O)cc(O)cc3o2)cc1OC`, the IC50 in the series with RAW264.7 [1] worked out at 17 µM; in the series with RAW264.7 [2], 5 µM. Besides, the values for the viability at 100 µM in series [3] and in series [4] were 109% and 112%, respectively.

With `O=c1c(O)c(-c2cc(O)c(O)c(O)c2)oc2cc(O)ccc12` [ROBINETIN], the IC50 in the series with RAW264.7 [5] was 42 µM.

With `O=c1c(O)c(-c2cc(O)c(O)c(O)c2)oc2cc(O)cc(O)c12` [MYRICETIN], in the series with Peritoneal macrophage, half-maximal inhibition (IC50) was put at 99 µM.

For the molecule `O=c1c(O)c(-c2ccc(O)cc2)oc2cc(O)cc(O)c12` [KAEMPFEROL], the IC50 in the series on RAW264.7 [1] was 17 µM; in the series with RAW264.7 [2] it was 13.4 µM; in the series on Peritoneal macrophage it was 29 µM; in the series on RAW264.7 [5], 15 µM. Further, the figures for the viability at 100 µM in series [3] and in series [4] were 138% and 141%, respectively.

On to `O=c1cc(-c2ccc(O)c(O)c2)oc2cc(O)ccc12`, for which the IC50 in the series with Peritoneal macrophage was found to be 26 µM. In other words, the double-digit micromolar range. `O=c1cc(-c2ccc(O)cc2)oc2cc(O)cc(O)c12` [APIGENIN]: the values for the IC50 in the series on Peritoneal macrophage and in the series on RAW264.7 [5] were 7.7 µM and 14 µM, respectively.

For `O=C1C[C@@H](c2cc(O)cc(O)c2)Oc2cc(O)cc(O)c21`, the IC50 in the series with RAW264.7 [5] was 12 µM. In other words, the double-digit micromolar range.

In the series with RAW264.7 [5], `O=C1C[C@@H](c2ccc(O)cc2)Oc2cc(O)cc(O)c21` [NARINGENIN] displayed an IC50 of 60 µM. Still for that read-out and setting: the same measure for `O=C1c2ccc(O)cc2O[C@H](c2cc(O)c(O)c(O)c2)[C@H]1O`: above 100 µM; for `COc1cc(-c2oc3cc(O)ccc3c(=O)c2O)cc(OC)c1O`: 63 µM.

Take `COc1c(O)cc(-c2cc(=O)c3c(O)cc(O)cc3o2)cc1O`: the IC50 in the series with RAW264.7 [1] was 59.3 µM; in the series with RAW264.7 [2], 37 µM. Also, the viability at 100 µM in series [3] came out at 119%; in series [4] it was 112%. As for `O=C1C[C@@H](c2ccc(O)c(O)c2)Oc2cc(O)cc(O)c21` [ERIODICTYOL], in the series on Peritoneal macrophage, the IC50 is above 100 µM.

For the molecule `COc1ccc(-c2oc3cc(O)cc(O)c3c(=O)c2O)cc1O` [TAMARIXETIN], the IC50 in the series on Peritoneal macrophage was 25 µM.

In the case of `COc1cc(-c2cc(=O)c3c(O)cc(O)cc3o2)cc(O)c1OC`, the IC50 in the series with RAW264.7 [1] was 18.2 µM; with RAW264.7 [2], 6.9 µM. Moreover, the viability at 100 µM in series [3] was found to be 96%; in series [4], 106%. For the molecule `COc1c(O)cc(-c2oc3cc(O)ccc3c(=O)c2O)cc1O`, the midpoint of inhibition in the series on RAW264.7 [5], the IC50, lay at 14 µM. This lies in the double-digit micromolar range. Consider `COc1c(O)cc([C@H]2Oc3cc(O)ccc3C(=O)[C@@H]2O)cc1O`, for which, in the series with RAW264.7 [5], the IC50 is above 100 µM.

In the series with RAW264.7 [5], `O=C1c2c(O)cc(O)cc2O[C@H](c2ccc(O)cc2)[C@H]1O` [DIHYDROKAEMPFEROL] registered an IC50 above 100 µM.

As to `COc1cc(-c2cc(=O)c3c(O)cc(O)cc3o2)cc(OC)c1O` [TRICIN], in the series on RAW264.7 [5], 8 µM corresponded to half-maximal inhibition (IC50). Molecule `O=c1c(O)c(-c2ccc(O)c(O)c2)oc2cc(O)cc(O)c12` [QUERCETIN] displayed an IC50 in the series on Peritoneal macrophage of 36 µM. The same measure, in the same setting: the same measure for `O=c1cc(-c2ccc(O)cc2)oc2cc(O)ccc12`: 14 µM. `COc1cc([C@H]2Oc3cc(O)ccc3C(=O)[C@@H]2O)cc(OC)c1O`: in the series on RAW264.7 [5], the IC50 was above 100 µM. In the series on Peritoneal macrophage, `COc1c(O)cc(-c2oc3cc(O)cc(O)c3c(=O)c2O)cc1O` [MEARNSETIN] yielded an IC50 of 84 µM.

For the origin of these results see ChEMBL document CHEMBL3872265, “Structure-activity relationship of the inhibitory effects of flavonoids on nitric oxide production in RAW264.7 cells” (Bioorg Med Chem, 2017).
